Screening results from PubChem BioAssay.
The entries come from a sample that favours hits as a whole.
T cruzi growth-1 = T. cruzi proliferation inhibition; T. cruzi beta-gal in NIH3T3, GalScreen luminescence, 90 h; 77,000 compounds, 5.9% hits; inhibition, % at 8.34 µM; AID 624255;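 active = mean inhibition above about 93%, with at least 55% of replicates each passing it, limit read from the data, passing the limit was not always enough; inconclusive = only one of those two conditions holds; inactive = neither condition holds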
KDM4C inh = blocks human GASC-1 (KDM4C) demethylase activity; GST-KDM4C 2-372, H3K9me3 peptide, LANCE TR-FRET; inhibition, % at 12.5 µM; 96,000 compounds, 0.15% hits; AID 720574;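 active = mean replicate inhibition above about 25%, with at least 55% of replicates also reaching it, limit read from the data, passing the limit was not always enough; inconclusive = only one of those two conditions met; inactive = neither condition met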
Target sequence (Q9H3R0 2-372 limits assumed): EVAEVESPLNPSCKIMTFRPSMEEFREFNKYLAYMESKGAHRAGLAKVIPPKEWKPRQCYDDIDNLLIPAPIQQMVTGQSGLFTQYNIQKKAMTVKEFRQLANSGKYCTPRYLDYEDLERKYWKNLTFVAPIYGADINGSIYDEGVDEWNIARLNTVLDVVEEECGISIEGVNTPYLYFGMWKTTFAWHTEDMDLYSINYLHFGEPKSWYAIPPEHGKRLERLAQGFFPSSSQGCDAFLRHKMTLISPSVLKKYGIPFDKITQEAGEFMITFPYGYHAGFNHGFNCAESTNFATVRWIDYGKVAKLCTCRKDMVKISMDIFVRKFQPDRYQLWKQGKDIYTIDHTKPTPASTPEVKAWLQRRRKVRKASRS
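Material: GST-tagged GASC-1 (JMJD2C) catalytic fragment, aa 2-372. Input: enzyme final amount 10 nM. Medium: HEPES buffer, pH 7.5, plus ascorbate. Reagent: H3K9me3 peptide substrate, Fe(II), 2-oxoglutarate. Doses: single dose. Times: reaction 30 min RT, detection step 1 h RT. Measured by: LANCE TR-FRET. Evaluation: Fall in 671/618 emission ratio as inhibition.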
IDH1 mut inh = inhibitors of human IDH1 R132H. O75874. IDH1 R132H reductase, diaphorase/resazurin fluorescence, 60 min. inhibition, % at 10 µM. 70,000 compounds, 0.18% hits. AID 624101; in the data active = inhibition above about 34%; inconclusive = no clear call, values can overlap the other calls; inactive = below about 11%;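 note: 0% = DMSO and 100% = no enzyme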
Target sequence (O75874 whole entry R132H): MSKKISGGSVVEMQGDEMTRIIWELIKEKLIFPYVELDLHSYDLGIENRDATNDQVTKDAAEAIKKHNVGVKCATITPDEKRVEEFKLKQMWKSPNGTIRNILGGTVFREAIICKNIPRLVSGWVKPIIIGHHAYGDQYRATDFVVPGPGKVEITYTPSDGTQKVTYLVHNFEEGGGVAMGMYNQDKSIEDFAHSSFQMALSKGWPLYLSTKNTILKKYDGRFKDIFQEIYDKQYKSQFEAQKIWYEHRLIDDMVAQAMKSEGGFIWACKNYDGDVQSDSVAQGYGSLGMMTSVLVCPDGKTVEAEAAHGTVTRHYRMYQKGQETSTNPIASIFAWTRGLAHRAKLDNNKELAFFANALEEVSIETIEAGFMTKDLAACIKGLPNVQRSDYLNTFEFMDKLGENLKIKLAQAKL
T cruzi growth-2 = blocks T. cruzi growth in NIH3T3 host cells. shares compounds with T cruzi growth-1. T. cruzi beta-gal in NIH3T3, GalScreen luminescence, 90 h. inhibition, % at 8.35 µM. 5,600 compounds, 72% hits. AID 651739;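 active = mean replicate inhibition above about 95% and at least 55% of replicates individually reaching it, limit read from the data; inconclusive = only one of the two criteria is met; inactive = neither criterion is met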
T cruzi growth-3 = blocks T. cruzi growth in NIH3T3 host cells. shares compounds with T cruzi growth-1. T. cruzi beta-gal in NIH3T3, GalScreen luminescence, 90 h. inhibition, % at 2.09 µM. 5,600 compounds, 21% hits. AID 651740;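 active = mean inhibition above about 95%, with at least 55% of replicates also reaching it, limit read from the data; inconclusive = meets just one of the two conditions; inactive = meets neither condition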;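 note: plate controls were neutral control median for no effect and positive control median for full effect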
NIH3T3 tox = cytotoxicity in mouse NIH/3T3 fibroblasts; shares compounds with T cruzi growth-1; NIH/3T3 viability, CellTiter-Glo ATP luminescence, 90 h; cytotoxicity (signal decrease), % at 8.35 µM; 5,600 compounds, 14% hits; AID 651742;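 active = mean signal decrease across replicates above about 35% based on untreated-well scatter, with enough replicates individually passing, limit read from the data; inconclusive = no rule stated though some were filed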;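 note: 0% = median of neutral control wells and 100% = median of positive control wells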
NIH3T3 tox 2 = kills mouse NIH/3T3 fibroblasts. 5,600 compounds, 56% hits. shares compounds with T cruzi growth-1. NIH/3T3 viability, CellTiter-Glo ATP luminescence, 90 h. inhibition, % at 24.9 µM. AID 651744;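 active = mean loss of cell viability signal at or above a set limit, and enough replicates individually reaching it; inconclusive = meets only the mean limit or only the replicate share; inactive = meets neither condition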;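 note: 0% = median of neutral control wells and 100% = median of positive control wells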
* marks the source's active call; other numbers are inactive results; ? = inconclusive; · = not tested or not shown.

SMILES	T cruzi growth-1	KDM4C inh	IDH1 mut inh	T cruzi growth-2	T cruzi growth-3	NIH3T3 tox	NIH3T3 tox 2
COc1cccc(NC(=O)N(C)C[C@@H]2Oc3cc(C#Cc4ccccc4)ccc3S(=O)(=O)N([C@H](C)CO)C[C@H]2C)c1	?	·	-1.1	98.9*	92.1	52.5*	39.1*
C[C@H](CO)N1C[C@H](C)[C@H](CN(C)Cc2cccc(F)c2)Oc2ncc(C3=CCCCC3)cc2C1=O	·	4.8	·	·	·	·	·
C[C@H](CO)N1C[C@H](C)[C@@H](CN(C)C(=O)Nc2cccc3ccccc23)OCCCC[C@H](C)Oc2ccc(NS(=O)(=O)c3ccc(Cl)cc3)cc2C1=O	90.9	-2.3	·	·	·	·	·
COCC#Cc1cnc2c(c1)C(=O)N([C@H](C)CO)C[C@@H](C)[C@@H](CN(C)Cc1ccc(-c3ccccc3)cc1)O2	84.2	-1.3	-3.8	·	·	·	·
CNC[C@@H]1Oc2cc(C#Cc3cccc(OC)c3)ccc2S(=O)(=O)N([C@@H](C)CO)C[C@@H]1C	·	1.4	-1.0	·	·	·	·
COc1ccccc1CN1CC2(C1)[C@H](c1ccccc1)[C@H](CO)N2Cc1ccccc1	·	0.2	·	·	·	·	·
Cn1cnc(CCNC(=O)C[C@H]2CC[C@@H]3[C@H](COC[C@H](O)CN3C(=O)Nc3ccccc3)O2)c1	12.9	2.0	·	·	·	·	·
O=C(C1CCC1)N1CC(=O)N2[C@H](CO)[C@H](c3ccc(-c4ccccc4F)cc3)[C@@H]2C1	·	1.0	·	·	·	·	·
O=C(c1ccc(F)cc1)N1CCCCN2[C@H](CO)[C@@H](c3ccc(C#CC4(O)CCCC4)cc3)[C@H]2C1	100.1*	-1.4	·	34.6	15.6	3.5	-5.6
Cc1ccc(-c2ccc3c(c2)O[C@@H](CN(C)C(=O)Nc2ccccc2)[C@H](C)CN([C@@H](C)CO)S3(=O)=O)cc1	·	-1.0	5.5	·	·	·	·
C[C@H](CO)N1C[C@H](C)[C@H](CN(C)Cc2ccncc2)Oc2cc(-c3ccccc3)ccc2S1(=O)=O	95.3*	1.3	0.2	104.8*	99.3*	23.7	39.8*
COc1ccc(NC(=O)Nc2ccc3c(c2)C(=O)N([C@H](C)CO)C[C@@H](C)[C@H](CN(C)S(=O)(=O)c2ccc(C)cc2)OCCCC[C@H](C)O3)cc1	72.5	0.5	1.0	·	·	·	·
C[C@@H]1CN([C@H](C)CO)C(=O)c2cc(NC(=O)Nc3ccc(F)cc3)ccc2O[C@@H]1CN(C)Cc1ccc(-c2ccccc2)cc1	?	0.9	0.1	95.3*	88.8	111.3*	106.2*
Cc1ccc(-c2ccc3c(c2)O[C@H](CN(C)Cc2ccccn2)[C@@H](C)CN([C@@H](C)CO)S3(=O)=O)cc1	116.5*	0.8	·	102.8*	68.1	83.4*	104.1*
COc1ccc(S(=O)(=O)N(C)C[C@@H]2OCCCC[C@H](C)Oc3ccc(NS(=O)(=O)c4ccc(Cl)cc4)cc3C(=O)N([C@@H](C)CO)C[C@@H]2C)cc1	·	-1.5	·	·	·	·	·
Cc1ccc(NS(=O)(=O)c2cccc(C(=O)Nc3ccccc3C(=O)O)c2)cc1C	·	·	-1.2	·	·	·	·
C[C@@H]1CCCCO[C@@H](CN(C)C(=O)NC2CCCCC2)[C@@H](C)CN([C@H](C)CO)C(=O)c2cc(NC(=O)Nc3ccc(F)cc3)ccc2O1	67.2	0.0	·	·	·	·	·
O=C(Nc1ccccc1F)N1CCCCN2[C@H](CO)[C@H](c3ccc(/C=C/c4ccccc4)cc3)[C@@H]2C1	116.0*	-0.1	·	96.3*	113.1*	44.5*	57.5*
O=C(CCCCCCC(=O)Nc1ccccc1O)N/N=C/c1cc(O)ccc1Br	·	·	-0.4	·	·	·	·
C[C@H]1CN([C@@H](C)CO)C(=O)c2cc(C#CCc3ccccc3)cnc2O[C@H]1CN(C)Cc1cccc(F)c1	18.2	0.6	0.4	·	·	·	·
CN(C)CC(=O)Nc1ccc2c(c1)[C@@H]1C[C@H](CC(=O)NCCN3CCCCC3)O[C@H](CO)[C@@H]1O2	·	-4.3	-0.3	·	·	·	·
C[C@@H]1CN([C@@H](C)CO)C(=O)c2cc(NS(=O)(=O)c3ccc(Cl)cc3)ccc2O[C@@H](C)CCCCO[C@H]1CN(C)C(=O)CCC(F)(F)F	42.5	1.1	·	·	·	·	·
C[C@H](CO)N1C[C@H](C)[C@@H](CN(C)Cc2ccc(-c3ccccc3)cc2)Oc2ccc(NC(=O)Nc3ccc4c(c3)OCO4)cc2C1=O	47.2	-0.5	-1.2	·	·	·	·
C[C@H](O)C#Cc1ccc([C@@H]2[C@H](CO)N3CCCCN(S(=O)(=O)c4ccccc4)C[C@@H]23)cc1	113.8*	2.1	·	19.4	13.5	-0.6	18.6
COc1ccc2c3c(n(C)c2c1)[C@H](CO)N(C)CC31CCN(C(=O)Nc2c(C)noc2C)CC1	·	-0.4	·	·	·	·	·
SMILES	T cruzi growth-1	KDM4C inh	IDH1 mut inh	T cruzi growth-2	T cruzi growth-3	NIH3T3 tox	NIH3T3 tox 2
COCC#Cc1ccc2c(c1)O[C@H](CN(C)Cc1ccccn1)[C@@H](C)CN([C@@H](C)CO)S2(=O)=O	57.4	1.6	-0.7	·	·	·	·
CC(C)NC(=O)N1CCCCN2[C@H](C1)[C@@H](c1ccc(Br)cc1)[C@@H]2CO	47.4	-0.8	·	·	·	·	·
CCCN(C)C[C@H]1Oc2cc(C#Cc3ccccc3F)ccc2S(=O)(=O)N([C@H](C)CO)C[C@@H]1C	86.7	-1.2	0.4	·	·	·	·
O=C(Nc1ccccc1)N1CCCCN2[C@H](CO)[C@H](c3ccc(-c4ccccc4)cc3)[C@H]2C1	103.1*	-0.5	·	101.1*	63.7	55.6*	104.0*
CC(C)C#Cc1ccc2c(c1)O[C@H](CN(C)C(=O)c1cccc(F)c1)[C@H](C)CN([C@H](C)CO)S2(=O)=O	111.1*	-1.5	-0.1	103.6*	52.4	22.4	39.2*
COc1cccc(C#Cc2ccc([C@@H]3[C@@H](C#N)N(C(=O)c4ccccn4)[C@@H]3CO)cc2)c1	107.9*	-2.9	·	107.9*	78.3	0.9	-31.8
CCNC(=O)C[C@@H]1CC[C@@H]2[C@@H](COc3ccc(NC(=O)c4ccc(F)cc4)cc3C(=O)N2C)O1	2.6	0.2	·	·	·	·	·
C[C@H](O)C#Cc1ccc2c(c1)O[C@H](CN(C)Cc1ccccc1)[C@@H](C)CN([C@@H](C)CO)S2(=O)=O	-64.3	·	·	·	·	·	·
C[C@@H]1CN([C@H](C)CO)C(=O)c2cc(-c3cccc(F)c3)cnc2O[C@@H]1CN(C)Cc1cccnc1	17.6	-0.7	-0.6	·	·	·	·
COc1ccc(S(=O)(=O)Nc2ccc3c(c2)C(=O)N([C@H](C)CO)C[C@H](C)[C@H](CN(C)S(=O)(=O)c2ccc(OC)cc2)OCCCC[C@@H](C)O3)cc1	48.4	1.0	·	·	·	·	·
C[C@H](CO)N1C[C@H](C)[C@@H](CN(C)C(=O)NC2CCCCC2)OCCCC[C@H](C)Oc2ccc(N(C)C)cc2C1=O	46.4	3.7	·	·	·	·	·
N#Cc1ccc(-c2ccc([C@@H]3[C@@H]4CN(S(=O)(=O)Cc5ccccc5)C[C@H]3N4)cc2)cc1	·	-0.4	·	·	·	·	·
